Data reported in the array DNA melting data of Ke et al. (doi:10.1101/2024.01.08.574731).

What was measured:
[1] = folding enthalpy; higher = less favourable; fluorescence melt of hairpins on a sequencing array, two-state fit; settings: sodium 0.088 M
Summary of the method: (§1)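 Library hairpins on a sequenced MiSeq flow cell carried annealed Cy3 and quencher oligos, and their Cy3 fluorescence was imaged in 50 mM Na-HEPES pH 8.0 with 25 mM NaCl, in 2.5 °C steps up to 60 °C. Signals were normalised to Cy3 before quenching and to control constructs. Melting temperature and folding enthalpy were obtained from bootstrapped two-state fits, combined by inverse-variance weighting across four replicates, and the fitted temperatures were then raised by 9.35 °C to match UV melts.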

[2] = melting temperature; fluorescence melt of hairpins on a sequencing array, two-state fit, raised by 9.35 °C to match UV melts; settings: sodium 0.088 M
Summary of the method: as §1

GGCTACGCGAAAGCGGCC (((..(((....))))))
folding enthalpy [1]: -17.2 kcal/mol
Tm [2]: 56.9 °C

GGCTACGGAAACATAGCC (((((.(....).)))))
folding enthalpy [1]: -28.8 kcal/mol
Tm [2]: 43.8 °C

GGCTACGGAAACGTAACC ((.((((....)))).))
folding enthalpy [1]: -26.2 kcal/mol
Tm [2]: 42.1 °C

GGCTAGGCGAAAGCCGCC (((..(((....))))))
folding enthalpy [1]: -15 kcal/mol
Tm [2]: 60.8 °C

GGCTAGGGAAACCTGGCC (((.(((....))).)))
folding enthalpy [1]: -44.8 kcal/mol
Tm [2]: 55.5 °C

GGCTAGGGAAACTTAGCC (((((.(....).)))))
folding enthalpy [1]: -37.1 kcal/mol
Tm [2]: 49.4 °C

GGCTATACGAAAGTAGCC (((..(((....))))))
folding enthalpy [1]: -32.6 kcal/mol
Tm [2]: 48.7 °C

GGCTCACGAAAGTGGCC (((.(((....))))))
folding enthalpy [1]: -26.3 kcal/mol
Tm [2]: 56.6 °C

GGCTCAGGAAACCGAGCC (((((.(....).)))))
folding enthalpy [1]: -49.1 kcal/mol
Tm [2]: 54.5 °C

GGCTCATCGAAAGATGCC (((..(((....))))))
folding enthalpy [1]: -13.3 kcal/mol
Tm [2]: 37.5 °C

GGCTCCGAAAGGAACGCC ((((((....)))..)))
folding enthalpy [1]: -21 kcal/mol
Tm [2]: 50.5 °C

GGCTCCGAAAGGAAGGCC ((((((....)))..)))
folding enthalpy [1]: -29.7 kcal/mol
Tm [2]: 52.6 °C

GGCTCCGAAAGGACGCC ((((((....))).)))
folding enthalpy [1]: -29.1 kcal/mol
Tm [2]: 59.9 °C

GGCTCCGCGAAAGCGGCC (((..(((....))))))
folding enthalpy [1]: -8.55 kcal/mol
Tm [2]: 41.4 °C

GGCTCGCCGAAAGGCGCC (((..(((....))))))
folding enthalpy [1]: -6.98 kcal/mol
Tm [2]: 35.7 °C

GGCTCGGGAAACCGAACC ((.((((....)))).))
folding enthalpy [1]: -29.7 kcal/mol
Tm [2]: 48.8 °C

GGCTCTACGAAAGTAGCC (((..(((....))))))
folding enthalpy [1]: -17.1 kcal/mol
Tm [2]: 40.1 °C

GGCTCTCCGAAAGGAGCC (((..(((....))))))
folding enthalpy [1]: -15 kcal/mol
Tm [2]: 49 °C

GGCTCTGGAAACAAAGCC ((((.((....)).))))
folding enthalpy [1]: -29.9 kcal/mol
Tm [2]: 38 °C

GGCTGACCGAAAGGTGCC (((..(((....))))))
folding enthalpy [1]: -24.7 kcal/mol
Tm [2]: 52.4 °C

GGCTGACGAAAGTCGCC (((.(((....))))))
folding enthalpy [1]: -28.9 kcal/mol
Tm [2]: 59.6 °C

GGCTGAGGAAACTCGGTC (.(.(((....))).).)
folding enthalpy [1]: -25 kcal/mol
Tm [2]: 40.8 °C

GGCTGCACGAAAGTGGCC (((..(((....))))))
folding enthalpy [1]: -20 kcal/mol
Tm [2]: 49 °C

GGCTGCCGAAAGGCGCC (((.(((....))))))
folding enthalpy [1]: -18.9 kcal/mol
Tm [2]: 68.3 °C

GGCTGCGAAAGCATAGCC ((((((....)))..)))
folding enthalpy [1]: -35.5 kcal/mol
Tm [2]: 57.1 °C

GGCTGCGCGAAAGCGGCC (((..(((....))))))
folding enthalpy [1]: -19.2 kcal/mol
Tm [2]: 60.3 °C

GGCTGCTCGAAAGAGGCC (((..(((....))))))
folding enthalpy [1]: -19.7 kcal/mol
Tm [2]: 43.8 °C

GGCTGGAAACAGCC (((((....)))))
folding enthalpy [1]: -30.9 kcal/mol
Tm [2]: 67.5 °C

GGCTGGGGAAACCCAACC ((.((((....)))).))
folding enthalpy [1]: -27 kcal/mol
Tm [2]: 45.8 °C

GGCTGGGGAAACCTGGCC (((..((....))..)))
folding enthalpy [1]: -30.6 kcal/mol
Tm [2]: 51.7 °C

GGCTGTACGAAAGTAGCC (((..(((....))))))
folding enthalpy [1]: -27.5 kcal/mol
Tm [2]: 51.1 °C

GGCTGTGGAAACACGGCC (((.(((....))).)))
folding enthalpy [1]: -46.6 kcal/mol
Tm [2]: 60.8 °C

GGCTTACGAAAGTAGGCC (((.(((....))).)))
folding enthalpy [1]: -43.6 kcal/mol
Tm [2]: 60.1 °C

GGCTTAGGAAACTAGGCC (((.(((....))).)))
folding enthalpy [1]: -31.3 kcal/mol
Tm [2]: 48.7 °C

GGCTTCGAAAGAAAAGCC ((((((....)))..)))
folding enthalpy [1]: -28 kcal/mol
Tm [2]: 46.6 °C

GGCTTCGAAAGAAATGCC ((((((....)))..)))
folding enthalpy [1]: -25.3 kcal/mol
Tm [2]: 38.5 °C

GGCTTCGAAAGAATCGCC ((((((....)))..)))
folding enthalpy [1]: -27.7 kcal/mol
Tm [2]: 35.8 °C

GGCTTCGAAAGAATGGCC ((((((....)))..)))
folding enthalpy [1]: -25.2 kcal/mol
Tm [2]: 42.2 °C

GGCTTCGGAAACGGAGCC ((((.((....)).))))
folding enthalpy [1]: -42.2 kcal/mol
Tm [2]: 59.1 °C

GGCTTGACGAAAGTCGCC (((..(((....))))))
folding enthalpy [1]: -14.5 kcal/mol
Tm [2]: 55.2 °C

GGCTTGGGAAACCAGGTC (.(.(((....))).).)
folding enthalpy [1]: -23.2 kcal/mol
Tm [2]: 37 °C

GGCTTGTCGAAAGACGCC (((..(((....))))))
folding enthalpy [1]: -18.5 kcal/mol
Tm [2]: 49.9 °C

GGCTTTCGAAAGAACGCC (((.(((....))).)))
folding enthalpy [1]: -39.3 kcal/mol
Tm [2]: 50.2 °C

GGCTTTGGAAACAAGGTC (.(.(((....))).).)
folding enthalpy [1]: -13.9 kcal/mol
Tm [2]: 32.2 °C

GGCTTTGGAAACAGAGTC (.((.((....)).)).)
folding enthalpy [1]: -10.1 kcal/mol
Tm [2]: 29.3 °C

GGGAAAACGAAAGTTCCC (((..(((....))))))
folding enthalpy [1]: -27.1 kcal/mol
Tm [2]: 43.5 °C

GGGAAACGAAAGTTCCC (((.(((....))))))
folding enthalpy [1]: -28 kcal/mol
Tm [2]: 53.4 °C

GGGAAAGCGAAAGCTCCC (((..(((....))))))
folding enthalpy [1]: -20.9 kcal/mol
Tm [2]: 51.8 °C

GGGAACACGAAAGTGCCC (((..(((....))))))
folding enthalpy [1]: -19.8 kcal/mol
Tm [2]: 45 °C

GGGAACCGAAAGGTACCC (((.(((....))).)))
folding enthalpy [1]: -34.5 kcal/mol
Tm [2]: 58.6 °C

GGGAACGAAAGTTCACCC ((((((....)))..)))
folding enthalpy [1]: -20.7 kcal/mol
Tm [2]: 51.6 °C

GGGAACGAAAGTTCTCCC ((((((....)))..)))
folding enthalpy [1]: -14.7 kcal/mol
Tm [2]: 45 °C

GGGAACGGAAACGTCCCC (((.(((....))).)))
folding enthalpy [1]: -30.7 kcal/mol
Tm [2]: 50.2 °C

GGGAAGCCGAAAGGCCCC (((..(((....))))))
folding enthalpy [1]: -16.3 kcal/mol
Tm [2]: 50.6 °C

GGGAAGGCGAAAGCCCCC (((..(((....))))))
folding enthalpy [1]: -14 kcal/mol
Tm [2]: 48.1 °C

GGGAATGGAAACATTTCC ((.((((....)))).))
folding enthalpy [1]: -32 kcal/mol
Tm [2]: 45.1 °C

GGGACCCGAAAGGGCCC (((.(((....))))))
folding enthalpy [1]: -19 kcal/mol
Tm [2]: 66 °C

GGGACCGAAAGGTACCCC ((((((....)))..)))
folding enthalpy [1]: -12.5 kcal/mol
Tm [2]: 61.3 °C

GGGACCGAAAGGTAGCCC ((((((....)))..)))
folding enthalpy [1]: -16 kcal/mol
Tm [2]: 43.2 °C

GGGACCGAAAGGTGCCCC ((((((....)))..)))
folding enthalpy [1]: -13.5 kcal/mol
Tm [2]: 57.6 °C

GGGACCGAAAGGTGTCCC ((((((....)))..)))
folding enthalpy [1]: -23.4 kcal/mol
Tm [2]: 51.3 °C

GGGACCGGAAACAGTCCC (((((.(....).)))))
folding enthalpy [1]: -34.5 kcal/mol
Tm [2]: 49.4 °C

GGGACGACGAAAGTCCCC (((..(((....))))))
folding enthalpy [1]: -15.2 kcal/mol
Tm [2]: 49.2 °C

GGGACTCGAAAGAGACCC (((.(((....))).)))
folding enthalpy [1]: -39.2 kcal/mol
Tm [2]: 59.5 °C

GGGAGAGCGAAAGCTCCC (((..(((....))))))
folding enthalpy [1]: -15.8 kcal/mol
Tm [2]: 53.7 °C

GGGAGATCGAAAGATCCC (((..(((....))))))
folding enthalpy [1]: -14.5 kcal/mol
Tm [2]: 49.8 °C

GGGAGCGAAAGCTACCC ((((((....))).)))
folding enthalpy [1]: -15.7 kcal/mol
Tm [2]: 62.8 °C

GGGAGCGAAAGCTGGCCC ((((((....)))..)))
folding enthalpy [1]: -14 kcal/mol
Tm [2]: 39.8 °C
